Activity calls are given as the source filed them. The calls are words filed in the database; no cut-off is given here. Where a SMILES comes first, the peptide text is derived from it.
Experiments:
[1] = test system: Salmonella enterica subsp. enterica serovar Pullorum; test: Antibacterial activity against Salmonella pullorum ATCC 7913 measured after 24 hrs; assay type: functional
Summary of the method: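 Broth microdilution adapted from NCCLS. Mid-log bacteria were diluted in MHB to a final (0.5–1) × 10^5 CFU mL−1. Peptides were serially diluted in 0.2% BSA and mixed with an equal volume of cells. After 24 h at 37 °C, MIC was read at A492 as the lowest concentration inhibiting 95% of growth. At least three independent experiments, each with three technical replicates.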

Pseudomonas aeruginosa [2] = test: Antibacterial activity against Pseudomonas aeruginosa ATCC 27853 assessed as ratio of MBC after and before 30 serial passages at sub-MBC; assay type: functional
Summary of the method: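 P. aeruginosa ATCC 27853 passaged every 24 h by 100-fold dilution in MHB containing sub-MBC drug, for 30 passages. MBC was tested on the cells from each passage. Control cells were passaged in drug-free MHB. Run independently in triplicate with three biological replicates.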

Lipopolysaccharide (LPS) = test: Displacement of BODIPY-TR-cadaverine from Escherichia coli O111:B4 LPS at 1 to 64 uM after 1 hr by spectrofluorophotometric method relative to control
Summary of the method: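 LPS from E. coli O111:B4 (50 μg/mL) preincubated 4 h with BODIPY-TR-cadaverine (5 μg/mL) in 50 mM Tris, pH 7.4. Mixed with equal volume of peptide (1-64 µM) and incubated 1 h at 37 °C, then fluorescence read. %ΔF = (Fobs−F0)/(F100−F0)×100, with 10 μg mL-1 polymyxin B defining F100. Three technical replicates per experiment.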

Escherichia coli [3] = test: Induction of outer membrane permeabilization in Escherichia coli ATCC 25922 at 1 to 64 uM by NPN-dye based assay; assay type: organism-based
Summary of the method: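 Mid-log E. coli ATCC 25922 (OD600 0.2) with 10 μM NPN in 5 mM HEPES pH 7.4 with 5 mM glucose for 30 min, background subtracted (ex 350, em 420 nm). Mixed with equal volume of peptide (1 to 64 μM) and fluorescence followed to plateau. Uptake normalised to 10 μg/mL polymyxin B. Three independent experiments, each with three technical replicates.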

Escherichia coli [4] = test: Induction of cytoplasmic membrane […] in Escherichia coli ATCC 25922 assessed as increase in ONPG release at 1 to 64 uM measured at 6 mins interval for 120 mins by spectroscopically; assay type: organism-based
Summary of the method: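 E. coli 25922 grown to mid-log in MHB with 2% lactose, then diluted to OD600 0.05 in 5 mM HEPES pH 7.4 with 20 mM glucose and 1.5 mM ONPG. Mixed with equal volume of peptide (1 to 64 μM) at 37 °C. OD420 read every 6 min for 0–120 min. Triplicate, three biological replicates.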

Lipid bilayer [5] = test: Induction of membrane disruption in PG/CL/PE large unilamellar vesicles assessed as calcein-entrapped liposome leakage at 64 uM after 15 mins by spectrofluorophotometric assay relative to control
Summary of the method: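 Calcein (70 mM)-loaded LUVs of PG/CL/PE (2:1:7 w/w/w, E. coli membrane mimic), made by freeze-thaw and 100-nm extrusion, free dye removed on Sephadex G-50. LUVs (100 μM) exposed to peptide (1–64 μM) for 15 min. Leakage read at ex 490/em 520 nm: liposomes alone are background, Triton X-100 is 100%. Independent triplicates.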

Escherichia coli [6] = test: Induction of outer membrane permeabilization in Escherichia coli ATCC 25922 at 64 uM by NPN-dye based assay relative to control
Summary of the method: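 Mid-log E. coli ATCC 25922 (OD600 0.2) incubated 30 min with NPN (10 μM) in 5 mM HEPES pH 7.4 with 5 mM glucose, then mixed 1:1 with peptide (1–64 μM). Fluorescence (ex 350/em 420 nm) recorded until it plateaued. Percent NPN uptake calculated relative to no peptide and to 10 μg/mL polymyxin B. Three independent experiments, triplicates.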

Staphylococcus aureus [7] = test: Bactericidal activity against Staphylococcus aureus ATCC 29213 assessed as reduction in bacterial growth at MBC measured within 30 mins by time-kill assay relative to control; assay type: functional; parameters: scale not given: the % may be the effect or the level left
Summary of the method: (§1)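 Time-kill: cells at a final 0.5–1×10^5 CFU/mL were exposed to peptide at 1×MBC/MFC. Aliquots were removed at intervals to count survivors against an untreated control. Means of three independent experiments, each with three technical replicates.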

Candida albicans [8] = test: Fungicidal activity against Candida albicans cgmcc2.2086 assessed as reduction in bacterial growth at MFC measured within 3 mins by time-kill assay relative to control; assay type: functional; parameters: scale not given: the % may be the effect or the level left; summary of the method: as §1
Pseudomonas aeruginosa [9] = test: Antibacterial activity against melittin-resistant Pseudomonas aeruginosa ATCC 27853 measured after 24 hrs; assay type: functional, organism-based
Staphylococcus aureus [10] = test: Antibacterial activity against Staphylococcus aureus ATCC 29213 assessed as ratio of MIC95 in presence of CaCl2 to in absence of CaCl2; assay type: functional
Summary of the method: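 S. aureus ATCC 29213, mid-log, (0.5–1) × 10^5 CFU/mL final in MHB, with or without 2 mM CaCl2 (final). Peptide serially diluted in 0.2% BSA and mixed 1:1 with cells, 24 h at 37 °C. MIC is the lowest concentration inhibiting 95% of growth by A492. Three independent experiments, each with three technical replicates.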

Candida albicans [11] = test: Antifungal activity against Candida albicans cgmcc2.2086 assessed as ratio of MIC95 in presence of CaCl2 to in absence of CaCl2; assay type: functional
Summary of the method: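 C. albicans cgmcc 2.2086, (0.5–1) × 10^3 CFU/mL final in MOPS-buffered RPMI 1640, with or without 2 mM CaCl2 (final). Peptide serially diluted in 0.2% BSA and mixed 1:1, 48 h at 28 °C. MIC is the lowest concentration inhibiting 95% of growth by A492. Three independent assays, each with three technical replicates.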

Candida albicans [12] = test: (§2) Antifungal activity against Candida albicans cgmcc2.2086 infected in C57BL/6 mouse model of keratitis assessed as reduction in clinical score at 1 to 5 mg/ml administered as topical eye drop every 5 mins for first 4 hrs and every 30 mins for next 7 hrs measured post-last dose; assay type: functional, organism-based
Candida albicans [13] = test: Antifungal activity against Candida albicans cgmcc2.2086 infected in C57BL/6 mouse model of keratitis assessed as appearance of transparent corneas at 1 to 5 mg/ml administered as topical eye drop every 5 mins for first 4 hrs and every 30 mins for next 7 hrs measured post-last dose; assay type: functional, organism-based
Candida albicans [14] = test: as §2, with “fungal hyphae infiltration into corneal stroma” for “clinical score”, “dose by periodic acid schiff staining-based histological analysis” for “dose”; assay type: functional, organism-based
Lipid bilayer [15] = test: Induction of membrane disruption in PC/CL large unilamellar vesicles assessed as calcein-entrapped liposome leakage at 1 to 64 uM after 15 mins by spectrofluorophotometric assay relative to control; details: artificial membrane, 0.25 h
Escherichia coli [16] = test: Induction of morphological changes in Escherichia coli ATCC 25922 assessed as pore formation at MBD measured after 1 hr by transmission electron microscopic analysis; assay type: functional, organism-based
Staphylococcus aureus [17] = test: Induction of morphological changes in Staphylococcus aureus ATCC 29213 assessed as cytoplasmic leakage at MBD measured after 1 hr by transmission electron microscopic analysis; assay type: functional, organism-based

Molecule	MIC95 [1] [µM]	Ratio (Pseudomonas aeruginosa [2])	Activity (Lipopolysaccharide (LPS)) [%]	Activity (Escherichia coli [4])	Activity (Lipid bilayer [5]) [%]	Activity (Escherichia coli [6]) [%]	also measured
POLYMYXIN B	1	–	–	–	–	–	–
CC[C@H](C)[C@H](NC(=O)CN)C(=O)NCC(=O)N[C@@H](C)C(=O)N[C@H](C(=O)N[C@@H](CC(C)C)C(=O)N[C@@H](CCCCN)C(=O)N[C@H](C(=O)N[C@@H](CC(C)C)C(=O)N[C@H](C(=O)N[C@H](C(=O)NCC(=O)N[C@@H](CC(C)C)C(=O)N1CCC[C@H]1C(=O)N[C@@H](C)C(=O)N[C@@H](CC(C)C)C(=O)N[C@H](C(=O)N[C@@H](CO)C(=O)N[C@@H](Cc1c[nH]c2ccccc12)C(=O)N[C@H](C(=O)N[C@@H](CCCCN)C(=O)N[C@@H](CCCNC(=N)N)C(=O)N[C@@H](CCCCN)C(=O)N[C@@H](CCCNC(=N)N)C(=O)N[C@@H](CCC(N)=O)C(=O)N[C@@H](CCC(N)=O)C(N)=O)[C@@H](C)CC)[C@@H](C)CC)[C@@H](C)O)[C@@H](C)O)C(C)C)C(C)C [MELITTIN]	–	128	96	Active	–	–	Activity (Escherichia coli [3]): Active
CC[C@H](C)[C@H](NC(=O)[C@H](CCCCN)NC(=O)[C@H](C)NC(=O)[C@H](C)N)C(=O)N[C@H](C(=O)N[C@@H](CC(C)C)C(=O)N[C@@H](CC(N)=O)C(=O)N1CCC[C@H]1C(=O)N[C@@H](CCCCN)C(=O)N[C@@H](Cc1ccccc1)C(=O)N[C@@H](CCCNC(=N)N)C(=O)N[C@@H](CS)C(=O)N[C@@H](CCCCN)C(=O)N[C@@H](C)C(=O)N[C@@H](C)C(=O)N[C@@H](Cc1ccccc1)C(=O)N[C@@H](CS)C(N)=O)[C@@H](C)CC (H-AAKIILNPKFRCKAAFC-NH2)	–	–	72	Active	< 5	35	–
GENTAMICIN	1	32	–	–	–	–	–
H-AARIILRWRFR-NH2	–	–	–	–	65	110	Activity (Staphylococcus aureus [7]): 99.99%; Activity (Candida albicans [8]): 99.99%; Activity (Pseudomonas aeruginosa [9]): Active; Ratio (Staphylococcus aureus [10]): 4; Ratio (Candida albicans [11]): 4; Activity (Candida albicans [12]): Active; Activity (Candida albicans [13]): Active; Activity (Candida albicans [14]): Active; Activity (Lipid bilayer [15]): < 5%; Activity (Escherichia coli [16]): Active; Activity (Staphylococcus aureus [17]): Active
